These results are taken from PubChem BioAssay.

The source made the active and inactive calls.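 How the source made its calls, unless noted: active means viability at or below 10% of carrier control in both of two separate runs; inconclusive means viability at or below 10% in only one of the two runs; inactive means the rest.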

A word on the viability: it is a read-out of living cells in per cent, often relative to untreated cells. As usually defined, the inhibition is the change of the read-out against control, counted positive when it falls.

Test [1] in a line: Her2 expression decrease, cell viability multiplex – SKBR3 breast tumor cells, AlphaScreen, ATP viability, primary screen (AID 461;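 active means Her2 level under about 52% in both replicate screens, with viability over 70% of control, limit read from the data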;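 on Her2 level: lower value means less Her2 protein in the cells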;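 on viability: percent of carrier control wells set as 100% viability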). The conditions noted are these: SKBR3 Her2 protein level, 18-24 h, measured here: SKBR3 viability, ATP luminescence, at 10 µM. In general terms: Alpha assays give light when donor and acceptor beads are brought close together.
In test [2] the target is Receptor tyrosine-protein kinase erbB-2 (Homo sapiens) (UniProt P04626). The description is as above. The conditions noted are these: 18-24 h, at 10 µM, stronger effect = lower value.
Receptor tyrosine-protein kinase erbB-2 (Homo sapiens), sequence (P04626 whole entry, looked up): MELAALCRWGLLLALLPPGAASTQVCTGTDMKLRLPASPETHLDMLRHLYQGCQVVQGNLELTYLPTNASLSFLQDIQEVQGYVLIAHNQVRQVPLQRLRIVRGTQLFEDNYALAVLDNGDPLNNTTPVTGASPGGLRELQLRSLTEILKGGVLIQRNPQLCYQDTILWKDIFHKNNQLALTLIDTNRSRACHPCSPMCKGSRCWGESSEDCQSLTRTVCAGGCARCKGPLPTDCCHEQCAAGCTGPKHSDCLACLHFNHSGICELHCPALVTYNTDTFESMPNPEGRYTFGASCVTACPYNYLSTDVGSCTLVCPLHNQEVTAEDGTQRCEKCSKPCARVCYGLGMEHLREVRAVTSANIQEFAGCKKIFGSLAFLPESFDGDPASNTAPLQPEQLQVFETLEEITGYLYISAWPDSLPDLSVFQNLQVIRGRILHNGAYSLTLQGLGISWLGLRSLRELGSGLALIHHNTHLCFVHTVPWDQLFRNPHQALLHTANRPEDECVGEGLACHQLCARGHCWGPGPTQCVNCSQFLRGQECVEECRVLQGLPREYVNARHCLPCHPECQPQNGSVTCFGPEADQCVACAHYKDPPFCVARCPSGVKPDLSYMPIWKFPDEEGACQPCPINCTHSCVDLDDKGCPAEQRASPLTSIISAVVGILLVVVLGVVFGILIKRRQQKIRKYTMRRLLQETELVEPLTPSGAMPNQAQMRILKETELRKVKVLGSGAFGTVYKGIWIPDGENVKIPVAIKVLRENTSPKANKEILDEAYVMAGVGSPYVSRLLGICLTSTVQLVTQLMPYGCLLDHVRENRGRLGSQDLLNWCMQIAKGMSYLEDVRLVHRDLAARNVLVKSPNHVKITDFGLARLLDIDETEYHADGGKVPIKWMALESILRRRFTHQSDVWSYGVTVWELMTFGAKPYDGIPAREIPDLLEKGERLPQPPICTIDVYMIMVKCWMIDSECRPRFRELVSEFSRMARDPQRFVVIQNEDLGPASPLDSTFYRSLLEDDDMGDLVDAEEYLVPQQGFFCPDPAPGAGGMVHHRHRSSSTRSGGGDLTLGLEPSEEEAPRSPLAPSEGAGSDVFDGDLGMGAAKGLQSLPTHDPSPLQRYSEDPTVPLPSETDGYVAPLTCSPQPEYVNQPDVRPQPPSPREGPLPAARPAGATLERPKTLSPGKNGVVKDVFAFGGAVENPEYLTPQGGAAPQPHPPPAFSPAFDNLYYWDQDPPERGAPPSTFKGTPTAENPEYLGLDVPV
A short description of test [3]: reduced viability of SK-BR-3 breast cancer cells – cell-based, 24 h, human, pilot screen (AID 572).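 Further: compound exposure lasted between 18 and 24 h rather than exactly 24 h; 100% = carrier-treated control wells.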 The conditions noted are these: SK-BR-3 viability, CellTiter-Glo luminescence, at 10 µM, stronger effect = lower value. Background: In ATP-based viability assays light output follows the ATP content of the culture.
Test [4] in a line: HUVEC growth inhibition – cell-based, human, primary screen (AID 575;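 active means viability at or below 30% in both replicate assays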;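 further: 100% = median of untreated cell wells with 0.1% DMSO on each plate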). The conditions noted are these: HUVEC proliferation, CellTiter-Glo luminescence, 72 h; at 10 µM; stronger effect = lower value. Summed up: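 Assay system: primary human umbilical vein endothelial cells / Buffer or medium: endothelial basal medium with 2% FBS plus growth supplements / Compound dosing: one dose, 10 µM final, 0.1% DMSO / Timing: 72 h treatment at 37 °C / Signal: CTG luminescence / Benchmarks: 32 DMSO-only cell-control wells (high), 32 MePR drug-control wells (low) per plate / Plate: collagen-coated 384-well format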

Test [5] in a line: H69AR cell proliferation blockers – human, duplicate replicates, primary screen (AID 580;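 active means viability at or under a set limit in both replicates, limit being median viability minus 3 SD, cut at about 48% in these data, passing the limit was not always enough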;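 further: 100% = mean luminescence of untreated wells and 0% = no signal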). The conditions noted are these: H69AR lung tumor cells viability, ATP luminescence, 72 h; at 10 µM; stronger effect = lower value.
Test [6] can be described thus: MRP1 drug-resistance reversers in H69AR cells – cell-based, doxorubicin co-treatment, pilot screen (AID 601;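 active means viability loss from added drug above about 55%, and viability with drug at most 40%, in both replicates, limit read from the data, passing the limit was not always enough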). The conditions noted are these: CellTiter-Glo, 72 h, at 10 µM; for differential viability (reversal): stronger effect = higher value.
Test [7] is described as follows: yeast transport mutant growth inhibition pilot in 384-well plates, post-Golgi transport modulator project (AID 636; in the data active means inhibition above about 31%). Conditions: absorbance 615 nm, about 18 h, stronger effect = higher value.
Test [8] in a line: growth suppression of yeast trafficking mutant, preliminary HTS, modulators of trafficking downstream of Golgi apparatus project, 1536-format plate, OD 615 nm (AID 637; in the data active means inhibition above about 30%). The conditions noted are these: yeast transport mutant growth, absorbance 615 nm, 18 h; stronger effect = higher value.
Setting [9] is: H69AR cells + 2 uM doxorubicin, measured here: viability with 2 uM doxorubicin, stronger effect = lower value.
[10] abbreviates: H69AR cells, compound alone cytotoxicity.

For the molecule `CCOCCCNC(=O)C1CCN(S(=O)(=O)N(CC(C)C)CC(C)C)CC1`, the viability in test [1] is 121%; in test [3], 121% (inactive); in test [4], 97.9% (inactive); in test [5] it was 111% (inactive); in test [6] (setting [9]) it was 87.3%; in test [6] (setting [10]), 111%. In addition, the Her2 level in test [2] is 100% (inactive). Also, the differential viability (reversal) in test [6] (H69AR cells + 2 uM doxorubicin) was 24% (inactive). In addition, the inhibition was -4.13% (inactive) in test [7] and 2.1% (inactive) in test [8].
For `Cc1cnnc2c1-c1nonc1CC2`, the viability in test [1] was 94.5%; in test [3], 94.5% (inactive); in test [4], 87.4% (inactive); in test [5] it was 105% (inactive); in test [6] (setting [9]), 90.1%; in test [6] (setting [10]), 105%. Moreover, in test [2], the Her2 level was 102% (inactive). Moreover, in test [6] (H69AR cells + 2 uM doxorubicin), the differential viability (reversal) is 15.2% (inactive). Also, the inhibition is -6.13% (inactive) in test [7] and 2.74% (inactive) in test [8].
Regarding `Cc1ccc(S(=O)(=O)N2CCCC2C(=O)OCc2nc3ccccc3s2)cc1` (stereo not given), the viability in test [1] is 85.5%; in test [3] it was 85.5% (inactive); in test [4] it was 79.7% (inactive); in test [5], 99.2% (inactive); in test [6] (setting [9]), 99.1%; in test [6] (setting [10]) it was 99.2%. In addition, in test [2], the Her2 level is 80.5% (inactive). Also, the differential viability (reversal) in test [6] (H69AR cells + 2 uM doxorubicin) was 0.14% (inactive). Also, the inhibition in test [7] was -7.95% (inactive); in test [8], -5.4% (inactive).
For the molecule `Cc1ccc(N2CC(C(=O)N3CCN(C(=O)c4ccco4)CC3)CC2=O)cc1` (stereo not given), the viability in test [1] was 96.5%; in test [3], 96.5% (inactive); in test [4] it was 104% (inactive); in test [5], 96.1% (inactive); in test [6] (setting [9]), 98.1%; in test [6] (setting [10]), 96.1%. In addition, in test [2], the Her2 level is 91% (inactive). Besides, the differential viability (reversal) in test [6] (H69AR cells + 2 uM doxorubicin) is -1.97% (inactive). The figures for the inhibition in test [7] and in test [8] were 0.39% (inactive) and -1.29% (inactive), respectively.
`Cc1ccc(Cl)cc1N1CCN(C(=O)C2CCCN(S(=O)(=O)c3cnc[nH]3)C2)CC1` (stereo not given): the viability in test [1] is 86.5%; in test [3], 86.5% (inactive); in test [4] it was 69.8% (inactive); in test [5] it was 83.8% (inactive); in test [6] (setting [9]), 78%; in test [6] (setting [10]), 83.8%. In addition, the Her2 level in test [2] is 99.5% (inactive). The differential viability (reversal) in test [6] (H69AR cells + 2 uM doxorubicin) was 5.75% (inactive). In addition, the inhibition in test [7] is -2.93% (inactive); in test [8], -2.62% (inactive).
Turning to `CCn1c(Cc2ccc(OC)cc2)nnc1SCC(=O)Nc1cccc(C(=O)OC)c1`, the viability in test [1] is 89.5%; in test [3] it was 89.5% (inactive); in test [4], 85.8% (inactive); in test [5], 103% (inactive); in test [6] (setting [9]), 95.7%; in test [6] (setting [10]), 103%. In test [2], the Her2 level was 86.5% (inactive). Also, the differential viability (reversal) in test [6] (H69AR cells + 2 uM doxorubicin) was 7.12% (inactive). The results for the inhibition in test [7] and in test [8] were -1.45% (inactive) and -2.86% (inactive), respectively.
On to `CCn1cc(C2=NOC(C(=O)Nc3cc(C)nn3-c3ccccc3)C2)c(C)n1` (stereo not given), for which the viability in test [1] was 89.5%; in test [3], 89.5% (inactive); in test [4], 101% (inactive); in test [5], 101% (inactive); in test [6] (setting [9]) it was 93%; in test [6] (setting [10]) it was 101%. The Her2 level in test [2] was 88.5% (inactive). In test [6] (H69AR cells + 2 uM doxorubicin), the differential viability (reversal) was 8.29% (inactive). Besides, the inhibition in test [7] is -1.18% (inactive); in test [8] it was -8.25% (inactive).
As for `COC(=O)c1oc2ccc(Br)cc2c1NC(=O)CN1CCN(C)CC1`, the viability is 92.5% in test [1]; 92.5% (inactive) in test [3]; 101% (inactive) in test [4]; 96.6% (inactive) in test [5]; 80.3% in test [6] (setting [9]); 96.6% in test [6] (setting [10]). For the same molecule, in test [2], the Her2 level is 100% (inactive). For the same molecule, in test [6] (H69AR cells + 2 uM doxorubicin), the differential viability (reversal) was 16.2% (inactive). The inhibition was 1.18% (inactive) in test [7] and 0.55% (inactive) in test [8].
`O=C(Nc1ccccc1)c1ccc(NCC2CCCO2)c(S(=O)(=O)N2CCOCC2)c1` (stereo not given): the viability was 87% in test [1]; 87% (inactive) in test [3]; 102% (inactive) in test [4]; 90% (inactive) in test [5]; 85.7% in test [6] (setting [9]); 90% in test [6] (setting [10]). In addition, the Her2 level in test [2] was 95% (inactive). For the same molecule, the differential viability (reversal) in test [6] (H69AR cells + 2 uM doxorubicin) is 4.29% (inactive). Moreover, the results for the inhibition in test [7] and in test [8] were -3.16% (inactive) and -5.87% (inactive), respectively.
Regarding `COc1ccc(OC)c(S(=O)(=O)N2CCC(C(=O)NCC3CCCO3)CC2)c1` (stereo not given), the viability in test [1] was 101%; in test [3], 101% (inactive); in test [4] it was 106% (inactive); in test [5], 98.9% (inactive); in test [6] (setting [9]) it was 90.2%; in test [6] (setting [10]), 98.9%. Moreover, the Her2 level in test [2] was 84.5% (inactive). In addition, the differential viability (reversal) in test [6] (H69AR cells + 2 uM doxorubicin) is 8.66% (inactive). The inhibition in test [7] is -6.27% (inactive); in test [8] it was -3.49% (inactive).
On to `c1ccc(CNc2c3c(nc4ncnn24)CCCC3)nc1`, for which the viability in test [1] was 95.5%; in test [3] it was 95.5% (inactive); in test [4], 109% (inactive); in test [5] it was 85.2% (inactive); in test [6] (setting [9]) it was 89.5%; in test [6] (setting [10]), 85.2%. The Her2 level in test [2] is 83.5% (inactive). In addition, the differential viability (reversal) in test [6] (H69AR cells + 2 uM doxorubicin) is -4.29% (inactive). Also, the inhibition in test [7] is -5.34% (inactive); in test [8], -3.33% (inactive).
On to `O=C(O)c1[nH]c2ccc(Cl)cc2c1CC(=O)N1CCN(C(=O)c2ccco2)CC1`, for which the viability was 83.5% in test [1]; 83.5% (inactive) in test [3]; 108% (inactive) in test [4]; 95.8% (inactive) in test [5]; 90.5% in test [6] (setting [9]); 95.8% in test [6] (setting [10]). Further, in test [2], the Her2 level is 112% (inactive). The differential viability (reversal) in test [6] (H69AR cells + 2 uM doxorubicin) is 5.25% (inactive). Besides, the results for the inhibition in test [7] and in test [8] were -4.34% (inactive) and -9.83% (inactive), respectively.
Turning to `NC(=O)c1cccc(S(=O)(=O)N2CCCCC2)c1`, the viability in test [1] is 99%; in test [3], 99% (inactive); in test [4] it was 96.9% (inactive); in test [5], 106% (inactive); in test [6] (setting [9]) it was 96.5%; in test [6] (setting [10]) it was 106%. For the same molecule, the Her2 level in test [2] is 96% (inactive). Besides, in test [6] (H69AR cells + 2 uM doxorubicin), the differential viability (reversal) was 9.71% (inactive). The values for the inhibition in test [7] and in test [8] were -7.84% (inactive) and 2.62% (inactive), respectively.
Take `O=C(Oc1ccc(Cl)cc1N1C(=O)CCC1=O)c1ccco1`: the viability in test [1] was 96.5%; in test [3], 96.5% (inactive); in test [4] it was 78% (inactive); in test [5] it was 90.9% (inactive); in test [6] (setting [9]), 87.3%; in test [6] (setting [10]), 90.9%. The Her2 level in test [2] is 74% (inactive). Moreover, the differential viability (reversal) in test [6] (H69AR cells + 2 uM doxorubicin) was 3.6% (inactive). Also, the inhibition is -3.65% (inactive) in test [7] and 2.46% (inactive) in test [8].
Take `COc1ccc(C(NC(=O)C(C)(C)C)NC(=O)C(C)(C)C)cc1`: the viability in test [1] was 86%; in test [3], 86% (inactive); in test [4], 111% (inactive); in test [5] it was 91.7% (inactive); in test [6] (setting [9]) it was 85.5%; in test [6] (setting [10]) it was 91.7%. For the same molecule, the Her2 level in test [2] is 99.5% (inactive). The differential viability (reversal) in test [6] (H69AR cells + 2 uM doxorubicin) is 6.21% (inactive). Also, the inhibition is -5.32% (inactive) in test [7] and -0.32% (inactive) in test [8].
